SR-BI uptake up: activators of SR-BI mediated HDL lipid uptake | CHO ldlA[mSR-BI] cells, DiI-HDL uptake fluorescence, 3 h; 100 = double the neutral-control signal | activation, % at 12.5 µM | hit rate 0.096% among 320,000 | AID 504775;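 active = mean replicate activation of at least 60% and every replicate at or above 60%; inconclusive = mean or all-replicate condition met, but not both; inactive = mean below 60% and not all replicates reaching 60%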;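 also: 0% = median plate neutral-control signal and 100% = twice that signal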
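system = CHO ldlA[mSR-BI] cells, LDL receptor-null, SR-BI overexpressing | medium = Ham's F12 with 0.5% BSA, HEPES 25 mM, pH 7.4 | probe or stimulus = DiI-HDL 10 µg/mL | compound dosing = single-point compound dose | incubation = compound exposure 3 h, 37 °C | technique = DiI fluorescence, bottom read | read-out = cell-associated DiI fluorescence as measure of HDL uptake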
SR-BI HDL uptake: mouse SR-BI HDL lipid transfer inhibition; ldlA[mSR-BI] CHO cells, DiI-HDL uptake fluorescence, 3 h; Q61009; AID 488896; inhibition, % at 12.5 µM; hit rate 0.96% among 320,000;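 active = mean replicate inhibition of at least 70% and a set share of replicates each scoring 70 or more; inconclusive = meets just one of the two criteria; inactive = fails both criteria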;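 also: 0% = median of neutral control wells and 100% = median of positive control wells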
Target sequence (Q61009 whole entry, looked up): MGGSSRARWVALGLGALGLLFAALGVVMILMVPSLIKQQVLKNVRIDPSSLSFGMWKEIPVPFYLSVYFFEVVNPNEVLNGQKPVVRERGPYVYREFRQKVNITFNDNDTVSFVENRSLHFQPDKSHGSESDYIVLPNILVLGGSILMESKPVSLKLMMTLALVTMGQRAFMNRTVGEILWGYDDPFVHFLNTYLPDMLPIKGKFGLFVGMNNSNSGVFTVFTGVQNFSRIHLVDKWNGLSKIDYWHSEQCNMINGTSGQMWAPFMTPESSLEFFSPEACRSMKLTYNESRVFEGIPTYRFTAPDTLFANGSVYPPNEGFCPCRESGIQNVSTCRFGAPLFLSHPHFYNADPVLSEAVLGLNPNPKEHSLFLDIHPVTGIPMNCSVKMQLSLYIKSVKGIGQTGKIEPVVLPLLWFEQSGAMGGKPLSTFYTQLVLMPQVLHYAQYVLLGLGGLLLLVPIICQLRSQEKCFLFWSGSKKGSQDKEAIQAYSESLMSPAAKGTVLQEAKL
miR122 inh: miR-122 inhibition in Huh7 cells; Huh7 miR-122 Renilla luciferase sensor, 48 h; neutral wells = 0, positive control = 100; activation (reporter increase), % at 12.5 µM; hit rate 0.3% among 340,000; AID 602342;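 active = mean replicate activation score at least 90 and every replicate individually at or above 90; inconclusive = only one of the two criteria met; inactive = neither criterion met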;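 also: higher luciferase means less miR-122 activity so hits act as miR-122 inhibitors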
CAL PDZ FP-1: inhibitors of human CAL PDZ peptide binding. purified CAL PDZ, TMR-peptide fluorescence polarization, 1 h. hit rate 0.92% among 300,000. Q9HD26. AID 602252. inhibition, % at 24.9 µM;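 active = mean inhibition of at least 30% with at least half of replicates also reaching 30%; inconclusive = no clear call, values can overlap the other calls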;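 also: 0% = DMSO neutral control and 100% = excess unlabeled competitor peptide PRC23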
CAL PDZ FP-2: inhibitors of human CAL PDZ peptide binding; Q9HD26; purified CAL PDZ, TMR-peptide fluorescence polarization, 1 h; inhibition, % at 20 µM; hit rate 0.02% among 330,000; AID 504414;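 active = highest replicate inhibition of at least 40%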;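 also: plate controls were DMSO neutral control wells for no effect and unlabeled competitor peptide control wells for full effect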
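material = purified tagged CAL PDZ domain construct (CerCALP) | compound dosing = 20 µM, one dose | times = 1 h at RT | measured by = fluorescence polarization from S- and P-plane intensities, G-factor corrected | read-out = inhibition from polarization loss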
ARNT-TACC3 inh: ARNT/TACC3 interaction disruption; Q9Y6A5; AlphaScreen His-ARNT PAS-B/GST-TACC3 binding, luminescence; TACC3 fragment carries E629A point mutation; inhibition, % at 9.99 µM; hit rate 0.66% among 390,000; AID 623870;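 active = mean inhibition of replicates at least 50% and at least half of replicates each reaching 50%; inconclusive = half or more replicates reach 50% but mean below 50%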;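 also: 0% = complete ARNT plus TACC3 wells and 100% = ARNT alone without TACC3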
Starred values were filed as active, the others as inactive; ? = inconclusive; / = no result shown; [ ] = dose if it differs, or a comment. A selection: hits, their analogues and other compounds. The true share with any hit is near 2.1%.

SMILES | SR-BI uptake up | SR-BI HDL uptake | miR122 inh | CAL PDZ FP-1 | CAL PDZ FP-2 | ARNT-TACC3 inh
O=C1C2C=C(I)[C@H](C[C@@H]2OCCCCCCO)[C@@]12CO2 | / | / | / | / | / | -1.5
Cc1cc(C(=O)Nc2ccc(N3CCCC3)c(Cl)c2)ccc1[N+](=O)[O-] | -64.1 | 64.1 | / | -1.0 | -1.2 | /
Cc1cc(C)c(S(=O)(=O)Nc2ccc(O)cc2)cc1C | 18.4 | -18.4 | 68.7 | 2.1 | -0.5 | 2.9
C[C@H]1CCCCO[C@H](CN(C)S(=O)(=O)c2cn(C)cn2)[C@@H](C)CN([C@@H](C)CO)C(=O)c2cc(NC(=O)CCC(F)(F)F)ccc2O1 | / | / | 6.6[16.7 µM] | / | / | 1.8
COCCNC(=O)C[C@H]1CC[C@@H]2[C@H](COC[C@@H](O)CN2C(=O)Nc2ccc3c(c2)OCO3)O1 | / | / | 4.2[16.7 µM] | / | / | 0.4
C[C@@H]1CN([C@H](C)CO)C(=O)c2cc(NC(=O)c3ccccc3)ccc2O[C@@H](C)CCCCO[C@H]1CN(C)Cc1ccc2c(c1)OCO2 | / | / | -7.3[16.7 µM] | / | / | -2.1
COc1ccccc1CCC(=O)Nc1ccc2c(c1)CN(Cc1ccc(C)o1)CC2 | -81.1 | 81.1* | 2.7 | -1.9 | -1.1 | 8.0
C[C@@H]1CN([C@@H](C)CO)C(=O)c2cccc(NS(C)(=O)=O)c2O[C@@H]1CN(C)Cc1ccc(Oc2ccccc2)cc1 | / | / | 15.1[16.7 µM] | / | / | 3.0
N#Cc1cccc(-c2ccc3c(c2)[C@H]2[C@H](CCN2Cc2ccncc2)[C@H](CO)N3)c1 | / | / | -8.9[16.7 µM] | / | / | 14.2*
C=CC[C@H]1C=C[C@@H](C(C(=O)OC)C(=O)OC)CN1C(C)=O | -5.5 | 5.5 | -0.3 | -4.8 | -0.9 | 57.3*
O=C(Nc1ccc(C(F)(F)F)cc1)N[C@@H]1CC[C@H](CCn2cc(C3(O)CCCC3)nn2)O[C@@H]1CO | / | / | / | / | / | 2.7
CCCCS(=O)(=O)N1CCCC(C(=O)Oc2ccccc2)C1 (stereo not drawn) | 6.5 | -6.5 | -2.3 | 65.6* | / | -2.1
CC1CN(C(=O)CSc2cn(CC(=O)N3CCOCC3)c3ccccc23)CC(C)O1 (stereo not drawn) | 27.1 | -27.1 | 2.8 | 3.1 | 0.2 | 3.0
COCc1cc(C)nc(OCC(=O)N/N=C/c2ccc(O)cc2O)c1C#N | 10.4 | -10.4 | / | -3.2 | -1.4 | 72.6*
CC(=O)N(C)C[C@H]1Oc2cc(/C=C/c3ccccc3)ccc2S(=O)(=O)N([C@@H](C)CO)C[C@@H]1C | / | / | -7.9[16.7 µM] | / | / | 4.0
O=C(CCN1CCCCC1)N[C@@H]1CC[C@@H](CCNC(=O)c2cc(Cl)cc(Cl)c2)O[C@H]1CO | / | / | / | / | / | -19.8
COc1ccccc1/C=N/NC(=O)c1cccc(NC(=O)c2ccccc2Cl)c1 | -77.1 | 77.1* | / | -4.9 | / | 30.4
CCOc1cc2[nH]c(=O)n(CCC(=O)NCCc3ccc(OC)c(OC)c3)c(=O)c2cc1OCC | -16.0 | 16.0 | 2.8 | 61.6* | -0.5 | -8.3
O=C(Nc1ccc(F)cc1)c1cc(Cl)sc1Cl | 16.0 | -16.0 | / | 87.2* | 26.8 | 4.0
C[C@@H]1CCCCO[C@H](CN(C)C(=O)Nc2ccc3c(c2)OCO3)[C@H](C)CN([C@H](C)CO)C(=O)c2cc(NC(=O)CCCN(C)C)ccc2O1 | / | / | -4.1[16.7 µM] | / | / | -22.1
O=C(N/N=C/c1cc(Br)c(O)c(Br)c1O)c1cccnc1 | 3.1 | -3.1 | -4.3 | -8.0 | 0.4 | 70.3*
Cc1cccc(/C=N/NC(=O)c2cccc([N+](=O)[O-])c2)n1 | -17.5 | 17.5 | 2.5 | -1.8 | -0.9 | /
O=C1CCc2cc(S(=O)(=O)NCc3ccc(F)cc3)cc3c2N1CCC3 | -44.8 | 44.8 | 39.2 | / | 0.0 | 19.2
CC1CCC(C(C)C)C(OC(=O)CSc2nccc(=O)[nH]2)C1 (stereo not drawn) | 8.4 | -8.4 | -4.0 | -1.8 | -2.3 | -6.5
CCn1c(=O)c2cc(C(=O)NC(C)C)sc2c2ccccc21 | -56.6 | 56.6 | 0.6 | 1.6 | -1.6 | -6.9
SMILES | SR-BI uptake up | SR-BI HDL uptake | miR122 inh | CAL PDZ FP-1 | CAL PDZ FP-2 | ARNT-TACC3 inh
Cc1nc(Cl)cc(N/N=C/c2ccc(O)cc2O)n1 | 0.2 | -0.2 | 1.9 | -2.5 | 1.1 | 27.0*
Cc1cc2oc(C(=O)Nc3ccc(S(=O)(=O)Nc4ncccn4)cc3)cc(=O)c2cc1Cl | 12.5 | -12.5 | -2.8 | 90.0* | -0.9 | -2.5
CCOc1nc(C)ccc1-c1noc(-c2ccccn2)n1 | -11.2 | 11.2 | 4.1 | -3.8 | -0.9 | /
COc1ccc2c(c1)CCc1cc(C(=O)N3CCN(c4ccc(N5CCOCC5)nn4)CC3)sc1-2 | -77.2 | 77.2* | -12.6 | / | 0.1 | -0.3
CC1=C(C)/C(=N\OS(=O)(=O)c2ccccc2)C=CC1=O | -86.6 | 86.5* | -4.9 | 0.5 | -0.9 | /
COc1cc(NC(=O)c2ccco2)c(OC)cc1NC(=O)Nc1ccccc1Cl | -94.5 | 94.5* | / | 0.5 | -0.9 | 0.1
C[C@@H]1CN([C@H](C)CO)C(=O)c2cc(C#Cc3ccccn3)cnc2O[C@H]1CN(C)Cc1ccncc1 | / | / | 0.4[16.7 µM] | / | / | -1.0
Cc1noc(C)c1C(=O)OCC(=O)NCCc1ccccc1 | 21.3 | -21.3 | / | 84.1* | -0.7 | -1.4
CC(Oc1ccccc1)C(=O)Nc1cccc(NC(=O)c2ccco2)c1 (stereo not drawn) | -8.4 | 8.4 | -11.7 | 118.5* | / | -4.1
Nc1nc(CN2CCN(C(c3ccccc3)c3ccccc3)CC2)nc(Nc2ccccc2)n1 | 8.5 | -8.5 | / | / | -4.7 | 6.2
O=S(=O)(NCCC1=CCCCC1)c1c(Cl)cccc1Cl | 4.2 | -4.2 | 111.2* | -5.2 | -2.6 | -6.1
CC(=O)NC1C(=O)N(CCN2CCOCC2)c2ccc(C)cc21 (stereo not drawn) | 21.0 | -21.0 | / | 63.8* | 40.0 | -40.1
CCc1ccc(OCC(=O)Nc2ccc(N3CCN(C(=O)c4ccccc4)CC3)cc2)cc1 | -45.0 | 45.0 | -6.0 | -3.8 | 0.8 | 3.9
C[C@H](CO)N1C[C@H](C)[C@H](CN(C)Cc2ccc3c(c2)OCO3)OCCCC[C@H](C)Oc2ccc(NS(C)(=O)=O)cc2C1=O | / | / | 1.3[16.7 µM] | / | / | 5.0
C[C@H]1CN([C@@H](C)CO)C(=O)c2cc(NS(=O)(=O)c3cn(C)cn3)ccc2O[C@@H]1CN(C)Cc1ccc(C(=O)O)cc1 | / | / | -6.3[16.7 µM] | / | / | 0.1
Cc1cccc(N2CCc3c2nc2ccc(Br)cc2c3N)c1 | -90.8 | 90.8* | 7.6 | 1.0 | 0.4 | -0.2
CC1CN(CCCCOc2ccc(Cl)c3ccccc23)CC(C)O1 (stereo not drawn) | -5.8 | 5.8 | 19.4 | 43.4* | 19.7 | -1.3
C=CCNC(=S)NNC(=O)c1cccn(Cc2cccc(Cl)c2)c1=O | 15.5 | -15.6 | -3.8 | / | 0.1 | /
CC1C/C(=C\c2ccccc2[N+](=O)[O-])c2nc3ccccc3c(C(=O)O)c2C1 (stereo not drawn) | -0.7 | 0.7 | / | 48.9* | -0.9 | -1.5
O=C1Nc2ccc(S(=O)(=O)NCCC3=CCCCC3)c3cccc1c23 | -11.8 | 11.8 | 116.7* | -2.3 | / | -10.5
CC(=O)c1cccc(CN2CCN(CC=C(C)C)C(CCO)C2)c1 (stereo not drawn) | 2.9 | -2.9 | 0.6 | 50.9* | / | -5.5

Source: PubChem BioAssay (Broad Institute)
